PABP FP inh – blocks human PABP binding to poly(A) RNA; P11940; calls only at 35 µM; hit rate 1% among 290,000; fluorescence polarization;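 note: calls also rest on retests at 20 µM and on dose response follow-up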
Target sequence (P11940 whole entry, looked up): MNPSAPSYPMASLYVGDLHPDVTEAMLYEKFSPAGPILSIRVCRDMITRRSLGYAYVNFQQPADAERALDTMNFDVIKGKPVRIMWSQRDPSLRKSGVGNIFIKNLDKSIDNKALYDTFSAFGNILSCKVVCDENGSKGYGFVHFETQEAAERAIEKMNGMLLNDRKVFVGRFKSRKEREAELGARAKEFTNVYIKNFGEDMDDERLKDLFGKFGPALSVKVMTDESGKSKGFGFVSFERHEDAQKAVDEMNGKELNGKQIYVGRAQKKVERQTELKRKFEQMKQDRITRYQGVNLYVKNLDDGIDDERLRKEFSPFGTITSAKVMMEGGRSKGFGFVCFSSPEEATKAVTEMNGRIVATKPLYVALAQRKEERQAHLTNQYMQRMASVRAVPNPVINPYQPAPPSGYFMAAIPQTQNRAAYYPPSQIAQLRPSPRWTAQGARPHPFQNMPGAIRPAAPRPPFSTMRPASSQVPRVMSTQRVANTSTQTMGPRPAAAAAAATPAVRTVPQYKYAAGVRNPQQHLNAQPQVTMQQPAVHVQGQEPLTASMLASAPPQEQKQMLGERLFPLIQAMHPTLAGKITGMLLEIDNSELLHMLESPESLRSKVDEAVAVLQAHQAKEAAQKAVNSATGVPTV
VIM-2 inh – blocks Pseudomonas aeruginosa VIM-2 metallo-beta-lactamase. purified VIM-2, nitrocefin hydrolysis, epi-absorbance fluorescence. inhibition, % at 5.6 µM. hit rate 0.89% among 290,000. AID 1527;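 active = inhibition above the mean of all tested compounds plus 3 SD, cutoff set per screening run, cut at about 7.5% in these data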;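 note: red hydrolysis product quenches plate fluorescence so inhibitors raise well fluorescence; 0% = enzyme with DMSO and 100% = DMSO without enzyme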
MLLE-PAM2 inh – blocks PAM2 peptide binding to the PABP1 MLLE domain. P11940. GST-MLLE / FITC-PAM2 fluorescence polarization. inhibition, % at 20 µM. hit rate 0.36% among 360,000; in the data active = inhibition above about 35%, passing the limit was not always enough;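 note: plate controls were DMSO wells with GST-MLLE for no effect and wells lacking GST-MLLE protein for full effect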
IMP-1 inhibitor – inhibitors of Pseudomonas aeruginosa IMP-1 metallo-beta-lactamase; purified IMP-1, nitrocefin hydrolysis, epi-absorbance fluorescence; inhibition, % at 5.6 µM; hit rate 0.45% among 290,000; AID 1556;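 active = inhibition above the mean plus 3 SD of all compounds in the same screening run, cut at about 4.5% in these data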;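 note: 0% = IMP-1 with DMSO and 100% = DMSO wells lacking enzyme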
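Material – recombinant IMP-1 enzyme, purified · Amount – IMP-1 0.2 nM before substrate addition · Medium – HEPES buffer pH 7.1 with ZnSO4 and Brij 35 · Timing – 25 °C, 15 min preincubation, 25 min reaction · Measured by – plate fluorescence quenching by hydrolysis product, ex 480/em 530 nm · Read-out – percent enzyme inhibition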
eIF4H FP inh – inhibitors of RNA binding by human eIF4H | Q15056 | eIF4H fluorescence polarization binding assay | inhibition, % at 35 µM | hit rate 0.94% among 290,000 | AID 2012;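 note: calls also rest on retests at 20 µM and on dose response follow-up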
Starred values were filed as active, the others as inactive; i = inactive; ? = inconclusive; . = no result given; + = active, no number. A selection: hits, their analogues and other compounds. The true share with any hit is near 2.2%. Unless noted, the rule behind the calls is not given here.

SMILES	PABP FP inh	VIM-2 inh	MLLE-PAM2 inh	IMP-1 inhibitor	eIF4H FP inh
Cc1ccc(S(=O)(=O)c2cc3c(=O)n4ccccc4nc3n(C3CCCCC3)c2=N)cc1	i	0	-6	-1	3
Cc1oc(/N=C/c2ccc(Cl)cc2)c(C#N)c1C	+	-4	-2	-2	53*
COc1cccc(C(C)(O)c2nc(-c3ccc(OC)c(OC)c3)cs2)c1 (stereo unspecified)	.	.	-2	.	.
Cc1ccc(S(=O)(=O)Cc2ccc([N+](=O)[O-])cc2)cc1	+	-3	8	-2	98*
COc1cc(NC(=O)Cn2c(-c3cncs3)nc3ccccc32)cc(OC)c1OC	i	8.6*	7	-3	0
O=C(NN1C(=O)/C(=C/c2ccc(O)c([N+](=O)[O-])c2)SC1=S)c1ccccc1Cl	i	-1	-137	6.0*	-3
N=C1/C(=C/c2ccco2)C(=O)N=C2SC(CC(=O)N3CCCC3)=NN12	+	-1	-4	-2	79*
O=C(O)c1ccc2c(c1)CCCN2	+	-1	18	-1	52*
CC(=O)Nc1ccc2c3c(cccc13)C(=O)N(c1ccccc1)C2=O	i	0	13	-2	-4
O=P(c1ccccc1)(c1ccccc1)c1ccc(O)cc1	i	0	-8	-2	0
O=C1NC(=S)CN1c1ccccc1	i	-1	57*	-4	13
CC(=O)OCC[n+]1c(C)n(-c2ccccc2)c2ccc(Cl)cc21	i	-1	-147	-4	-1
Cc1cc(/C=C(/C#N)C(=O)Nc2ccccc2)c(C)n1-c1cccnc1	i	-7	7	-3	14
Cc1cc2ncn(C(=O)c3cc(-c4ccccc4)nc4ccccc34)c2cc1C	+	-3	11	0	+
COc1ccc(N2CCN(S(=O)(=O)CCNC(=O)C3CC(=O)N(c4ccccc4)C3)CC2)cc1 (stereo unspecified)	i	-7	-3	-3	-4
CCOc1cc(/C=C2\C(=O)N(c3nc(-c4ccc(Br)cc4)cs3)N=C2c2ccccc2)ccc1O	i	-5	-77	0	84*
CC(C)C(NS(=O)(=O)c1ccccc1F)C(=O)OCC(=O)NCc1ccco1 (stereo unspecified)	.	.	8	.	.
S=C(Nc1ccc2nc(-c3ccccn3)c(-c3ccccn3)nc2c1)N1CCOCC1	i	-4	46*	-3	34
O=C(NN1C(=O)C2CC=C(Cl)CC2C1=O)c1ccncc1 (stereo unspecified)	+	-1	2	0	?
Cc1sc(NC(=O)CSc2nnc(-c3ccc(F)cc3)o2)c(C#N)c1C	+	1	-2	0	66*
Cc1[nH]n(-c2ccccc2)c(=O)c1C(c1ccc(C(=O)O)cc1)c1c(C)[nH]n(-c2ccccc2)c1=O	i	-4	45*	-2	-3
S=c1nc(-c2ccccc2)n(-c2ccccc2)[nH]1	i	9.8*	-2	0	-9
Cn1c(=O)oc2cc(S(=O)(=O)Nc3ccc4c(c3)OCCO4)ccc21	+	-2	-10	-3	75*
COCCCNC(=S)N(CCO)Cc1cc2cc3c(cc2[nH]c1=O)OCCO3	i	-3	40*	1	-5
O=C(NC(=S)Nc1ccc(Oc2ccccc2)cc1)c1ccc(Cl)cc1	i	0	41*	1	-1
SMILES	PABP FP inh	VIM-2 inh	MLLE-PAM2 inh	IMP-1 inhibitor	eIF4H FP inh
COc1cc(/C=C/C(=O)Nc2cc(S(=O)(=O)N3CCOCC3)ccc2N2CCCC2)cc(OC)c1OC	i	3	40*	-3	-7
O=C(CSc1ncnc2sc3c(c12)CCC3)N1CCOCC1	i	6	12	-1	62*
COc1ccc(C(CC(=O)N2CCCCC2)c2c(OC)cc(OC)c3c(-c4ccccc4)cc(=O)oc23)cc1 (stereo unspecified)	.	.	1	.	.
c1ccc2[nH]c(CSc3nc4ccccc4o3)nc2c1	i	-4	35*	-3	-15
COC(=O)c1cccnc1NC(=S)NNC(=O)c1ccccc1	i	-6	36	11*	3
NC1=NC(=O)/C(=C/c2ccccc2OS(=O)(=O)c2ccc3ccccc3c2)S1	i	-2	-2	1	-16
COc1ccc(/C=C2\C(=O)N(c3nc(-c4ccc(Br)cc4)cs3)N=C2c2ccccc2)cc1	.	-3	.	-2	.
Cc1nc(S/C(=C/c2ccc(-c3cc(Cl)ccc3C)o2)C(=O)O)n[nH]1	+	-2	-12	-1	60
O=C(Oc1ccc2c(c1)OCO2)c1cc2c(s1)CCC2	+	-3	0	-2	98*
O=C(Cc1nnc(NC(=O)c2ccccc2)s1)N/N=C/c1ccco1	+	0	-13	3	82
CC(=O)Nc1cncc(-c2cnn(CC(C)C)c2)n1	.	.	1	.	.
CCOC(=O)/C(=N\Nc1ccccc1Cl)N1CCN(c2ccccc2OC)CC1	i	1	-7	-3	-3
Cc1c(Br)c([N+](=O)[O-])nn1C(C)C(=O)N1CCCc2ccccc21 (stereo unspecified)	i	0	11	0	6
CC(C)c1nnc(NC(=O)CC(C)c2ccccc2)s1 (stereo unspecified)	i	-1	-3	-1	-2
CC1(C(=O)NS(=O)(=O)Cc2ccccc2)CCN1C(=O)CCc1ccccc1 (stereo unspecified)	.	.	-6	.	.
N#C/C(=C(/O)COC(=O)c1ccccc1O)c1nc2ccccc2s1	+	-3	-8	-1	56
Cc1cc(C(=O)CSc2nc(N)cc(N)n2)c(C)n1-c1cccc(C(F)(F)F)c1	i	0	-14	-1	56*
CN(c1ccc(OCC(=O)OCC(=O)Nc2ccccc2)cc1)S(=O)(=O)c1cccs1	+	-7	3	-4	+
Cc1ccc(S(=O)(=O)CCSc2cccc(C(=O)Nc3ccccc3C(=O)O)c2)cc1	i	-1	36*	-3	1
O=C(CSc1n[nH]c(=O)n1C1CC1)N1N=C(c2ccc(Cl)cc2)CC1c1ccco1 (stereo unspecified)	i	1	-5	-2	-6
c1ccc2c(c1)nnn1c3ccccc3nc21	i	3	.	-2	2
N=C1/C(=C\c2ccc(-c3ccc(C(=O)O)cc3)o2)C(=O)N=C2SC=C(c3ccccc3)N12	i	1	-109	11*	70*
Fc1cccc(CSc2nnc3c(n2)[nH]c2ccccc23)c1	i	-1	-22	-1	21
COc1ccc(OC)c(C(=O)N2CCC(C(=O)c3ccc(F)cc3)CC2)c1	i	-2	4	-1	-5
CCC(C(=O)OCC(=O)Nc1cc(OC)ccc1OC)c1ccccc1 (stereo unspecified)	+	-5	-13	-2	-6
SMILES	PABP FP inh	VIM-2 inh	MLLE-PAM2 inh	IMP-1 inhibitor	eIF4H FP inh
CN(Cc1ccc(F)cc1)C(=O)c1sccc1-c1ccccc1	+	-3	6	-6	15
COC(=O)c1ccsc1NC(=O)c1ccco1	i	6	10	-2	14
O=C1c2cccc(OCc3ccc(F)cc3)c2CCN1Cc1ccc(F)cc1	i	-2	13	-2	10
CCN(C(=O)Nc1ccccc1)c1ccccc1	i	-2	3	-3	3
CCC[C@@H](O)c1cc2cc(OC)c(OC)cc2c(=O)o1	.	.	-6	.	.
O=C(Nc1ccccc1)Nc1ccccc1	.	.	-3	.	.

High-throughput results deposited in PubChem by several laboratories.
